# Test results published in ChEMBL document CHEMBL2150901, “Synthesis and biological activity of tricyclic cycloalkylimidazo-, pyrimido- and diazepinopurinediones” (Eur J Med Chem, 2011).
# Active and inactive are the calls of the source. No cut-off for these calls is given here.
# Tests used:
# [1] = tested on: Mus musculus; assay: Anticonvulsant activity in F1 albino mouse assessed as protection against subcutaneous pentylenetetrazole-induced seizures at 300 mg/kg, ip after 1 hr; assay type: functional, organism-based; parameters: dose 300 mg/kg
# How it was run: (§1)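 Male albino F-1 mice (18–25 g), groups of 1–5 (rotorod 2–8). Compound given ip as a suspension in 0.5% methylcellulose at 30, 100 and 300 mg/kg. Seizures by maximal electroshock or subcutaneous pentylenetetrazole; neurotoxicity by rotorod. Read at 0.5 and 4 h, with some at 0.25, 1 and 2 h. Value is the minimum active dose, with protected (or toxic)/tested animals.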
# [2] = target: T1, Adenosine receptor A2b (Homo sapiens) (UniProt P29275); assay: Displacement of [3H]PSB-603 from human recombinant adenosine A2B receptor expressed in CHO cells at 10 uM; assay type: cell-based
# T1 sequence (whole entry): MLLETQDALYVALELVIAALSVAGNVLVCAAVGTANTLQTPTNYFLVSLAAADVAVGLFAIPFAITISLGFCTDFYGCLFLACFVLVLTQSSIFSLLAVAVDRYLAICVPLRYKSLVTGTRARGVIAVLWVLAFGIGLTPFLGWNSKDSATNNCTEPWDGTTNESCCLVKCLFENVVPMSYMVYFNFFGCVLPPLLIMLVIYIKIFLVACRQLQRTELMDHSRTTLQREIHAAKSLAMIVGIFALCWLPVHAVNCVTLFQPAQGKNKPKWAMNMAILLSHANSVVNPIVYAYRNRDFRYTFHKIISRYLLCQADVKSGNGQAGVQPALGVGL
# How it was run: (§2)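 CHO cell membranes expressing the human receptor. Radioligands: A1 [3H]CCPA; A2B [3H]ZM241385 or [3H]PSB-603; A3 [3H]PSB-11. […] Potent compounds run at 6–7 concentrations spanning 3 orders of magnitude; Ki ± SEM.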
# [3] = tested on: Mus musculus; assay: Neurotoxicity in F1 albino mouse assessed as minimal motor impairment at 300 mg/kg, ip after 4 hrs by rotorod test; assay type: toxicity, organism-based; parameters: dose 300 mg/kg, route intraperitoneal; conditions: in vivo; how it was run: as §1
# [4] = target: Adenosine receptor A2a (Rattus norvegicus, UniProt P30543); assay: Displacement of [3H]MSX-2 from adenosine A2A receptor in rat brain striatal membrane; assay type: cell membranes
# [5] = target: T2, Adenosine receptor A3 (Homo sapiens) (UniProt P0DMS8); assay: Displacement of [3H]PSB-11 from human recombinant adenosine A3 receptor expressed in CHO cells at 10 uM; assay type: cell-based; how it was run: as §2
# T2 sequence (whole entry): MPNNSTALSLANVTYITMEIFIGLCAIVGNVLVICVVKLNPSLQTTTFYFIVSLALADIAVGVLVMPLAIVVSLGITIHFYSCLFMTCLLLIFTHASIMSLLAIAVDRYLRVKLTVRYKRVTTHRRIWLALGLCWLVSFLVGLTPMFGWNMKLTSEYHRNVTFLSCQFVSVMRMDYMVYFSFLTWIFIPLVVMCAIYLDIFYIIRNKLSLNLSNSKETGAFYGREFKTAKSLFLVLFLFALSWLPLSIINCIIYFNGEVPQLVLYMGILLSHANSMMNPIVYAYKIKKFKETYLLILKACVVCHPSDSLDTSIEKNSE
# [6] = tested on: Mus musculus; assay: Anticonvulsant activity in F1 albino mouse assessed as protection against maximal electroshock-induced seizures at 300 mg/kg, ip after 4 hrs; assay type: functional, organism-based; parameters: dose 300 mg/kg; how it was run: as §1
# [7] = target: T3, Adenosine receptor A1 (Homo sapiens, UniProt P30542); assay: Displacement of [3H]CCPA from human recombinant adenosine A1 receptor expressed in CHO cells; assay type: cell-based
# T3 sequence (P30542 whole entry): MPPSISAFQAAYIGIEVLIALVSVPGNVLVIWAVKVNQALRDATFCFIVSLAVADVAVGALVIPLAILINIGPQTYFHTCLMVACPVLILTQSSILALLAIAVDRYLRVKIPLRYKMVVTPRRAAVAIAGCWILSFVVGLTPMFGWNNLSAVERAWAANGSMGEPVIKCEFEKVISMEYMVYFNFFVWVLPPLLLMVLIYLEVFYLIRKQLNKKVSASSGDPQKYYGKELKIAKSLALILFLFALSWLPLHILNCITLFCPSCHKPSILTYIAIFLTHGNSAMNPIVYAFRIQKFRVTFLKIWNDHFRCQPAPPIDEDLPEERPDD
# [8] = tested on: Mus musculus; assay: Anticonvulsant activity in F1 albino mouse assessed as protection against subcutaneous pentylenetetrazole-induced seizures at 300 mg/kg, ip after 0.25 hrs; assay type: functional, organism-based; parameters: dose 300 mg/kg; how it was run: as §1
# [9] = tested on: Mus musculus; assay: Neurotoxicity in F1 albino mouse assessed as minimal motor impairment at 300 mg/kg, ip after 0.5 hrs by rotorod test; assay type: toxicity, organism-based; parameters: dose 300 mg/kg, route intraperitoneal; conditions: in vivo; how it was run: as §1
# [10] = tested on: Mus musculus; assay: Anticonvulsant activity in F1 albino mouse assessed as protection against maximal electroshock-induced seizures at 300 mg/kg, ip after 0.25 hrs; assay type: functional, organism-based; parameters: dose 300 mg/kg; how it was run: as §1
# [11] = target: Adenosine receptor A2a (Homo sapiens, UniProt P29274); assay: Displacement of [3H]MSX-2 from human recombinant adenosine A2A receptor expressed in CHO cells; assay type: cell-based
# [12] = tested on: Mus musculus; assay: Neurotoxicity in F1 albino mouse assessed as minimal motor impairment at 300 mg/kg, ip after 0.25 hrs by rotorod test; assay type: toxicity, organism-based; parameters: dose 300 mg/kg, route intraperitoneal; conditions: in vivo; how it was run: as §1
# [13] = tested on: Mus musculus; assay: Neurotoxicity in F1 albino mouse assessed as minimal motor impairment at 300 mg/kg, ip after 1 hr by rotorod test; assay type: toxicity, organism-based; parameters: dose 300 mg/kg, route intraperitoneal; conditions: in vivo; how it was run: as §1
# [14] = tested on: Mus musculus; assay: Anticonvulsant activity in F1 albino mouse assessed as protection against subcutaneous pentylenetetrazole-induced seizures at 300 mg/kg, ip after 0.5 hrs; assay type: functional, organism-based; parameters: dose 300 mg/kg; how it was run: as §1
# [15] = tested on: Mus musculus; assay: Anticonvulsant activity in F1 albino mouse assessed as protection against subcutaneous pentylenetetrazole-induced seizures at 300 mg/kg, ip after 4 hrs; assay type: functional, organism-based; parameters: dose 300 mg/kg; how it was run: as §1
# [16] = target: T4, Adenosine receptor A3 (Homo sapiens, UniProt P0DMS8); assay: Displacement of [3H]PSB-11 from human recombinant adenosine A3 receptor expressed in CHO cells; assay type: cell-based
# T4 sequence (P0DMS8 whole entry): T2 sequence (whole entry)
# [17] = target: T5, Adenosine receptor A1 (Rattus norvegicus) (UniProt P25099); assay: Displacement of [3H]CCPA from adenosine A1 receptor in rat brain cortical membrane at 25 uM; assay type: cell membranes
# T5 sequence (whole entry): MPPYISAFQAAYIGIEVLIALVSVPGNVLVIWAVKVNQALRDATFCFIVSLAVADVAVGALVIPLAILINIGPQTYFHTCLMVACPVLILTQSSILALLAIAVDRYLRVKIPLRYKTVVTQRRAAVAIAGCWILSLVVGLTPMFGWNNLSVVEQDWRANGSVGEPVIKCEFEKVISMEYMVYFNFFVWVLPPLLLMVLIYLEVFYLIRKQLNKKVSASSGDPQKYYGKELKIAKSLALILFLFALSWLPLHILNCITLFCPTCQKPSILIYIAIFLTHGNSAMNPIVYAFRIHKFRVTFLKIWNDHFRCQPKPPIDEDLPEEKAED
# [18] = tested on: Mus musculus; assay: Anticonvulsant activity in F1 albino mouse assessed as protection against maximal electroshock-induced seizures at 300 mg/kg, ip after 1 hr; assay type: functional, organism-based; parameters: dose 300 mg/kg; how it was run: as §1
# [19] = target: T6, Adenosine receptor A1 (Rattus norvegicus, UniProt P25099); assay: Displacement of [3H]CCPA from adenosine A1 receptor in rat brain cortical membrane; assay type: cell membranes
# T6 sequence (P25099 whole entry): T5 sequence (whole entry)
# [20] = tested on: Mus musculus; assay: Anticonvulsant activity in F1 albino mouse assessed as protection against maximal electroshock-induced seizures at 300 mg/kg, ip after 0.5 hrs; assay type: functional, organism-based; parameters: dose 300 mg/kg; how it was run: as §1
# [21] = species: Rattus norvegicus; assay: Selectivity ratio of Ki for adenosine A1 receptor in rat brain cortical membrane to Ki for adenosine A2A receptor in rat brain striatal membrane; assay type: cell membranes
# How it was run: (§3)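 Ki ratios from radioligand competition binding. Rat A1 used brain cortical membranes and rat A2A used brain striatal membranes. Human A1 and A2A used membranes of CHO cells expressing the receptors. A1 radioligand [³H]CCPA; A2A radioligand [³H]MSX-2. Potent compounds were tested at 6–7 concentrations spanning 3 orders of magnitude.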
# [22] = target: T7, Adenosine receptor A2b (Homo sapiens, UniProt P29275); assay: Displacement of [3H]PSB-603 from human recombinant adenosine A2B receptor expressed in CHO cells; assay type: cell-based; how it was run: as §2
# T7 sequence (P29275 whole entry): T1 sequence (whole entry)
# [23] = target: T8, Adenosine receptor A1 (Homo sapiens) (UniProt P30542); assay: Displacement of [3H]CCPA from human recombinant adenosine A1 receptor expressed in CHO cells at 10 uM; assay type: cell-based; how it was run: as §2
# T8 sequence (whole entry): T3 sequence (P30542 whole entry)
# [24] = tested on: CHO; assay: Selectivity ratio of Ki for human recombinant adenosine A2A receptor expressed in CHO cells to Ki for adenosine A2A receptor in rat brain striatal membrane; assay type: cell-based; how it was run: as §3
# Chain of Adenosine receptor A2a (Homo sapiens, UniProt P29274) (P29274 whole entry): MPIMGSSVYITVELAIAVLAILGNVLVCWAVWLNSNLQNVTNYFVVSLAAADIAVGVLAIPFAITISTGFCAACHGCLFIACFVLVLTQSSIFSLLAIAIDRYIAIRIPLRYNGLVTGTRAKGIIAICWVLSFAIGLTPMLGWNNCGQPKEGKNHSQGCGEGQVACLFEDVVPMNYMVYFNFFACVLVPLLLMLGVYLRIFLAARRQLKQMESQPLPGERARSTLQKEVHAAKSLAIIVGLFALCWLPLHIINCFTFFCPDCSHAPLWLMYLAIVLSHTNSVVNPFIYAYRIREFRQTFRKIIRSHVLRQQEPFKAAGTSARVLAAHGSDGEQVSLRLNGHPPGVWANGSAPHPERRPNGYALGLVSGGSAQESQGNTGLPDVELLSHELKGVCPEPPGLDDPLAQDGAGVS
# Chain of Adenosine receptor A2a (Rattus norvegicus, UniProt P30543) (P30543 whole entry): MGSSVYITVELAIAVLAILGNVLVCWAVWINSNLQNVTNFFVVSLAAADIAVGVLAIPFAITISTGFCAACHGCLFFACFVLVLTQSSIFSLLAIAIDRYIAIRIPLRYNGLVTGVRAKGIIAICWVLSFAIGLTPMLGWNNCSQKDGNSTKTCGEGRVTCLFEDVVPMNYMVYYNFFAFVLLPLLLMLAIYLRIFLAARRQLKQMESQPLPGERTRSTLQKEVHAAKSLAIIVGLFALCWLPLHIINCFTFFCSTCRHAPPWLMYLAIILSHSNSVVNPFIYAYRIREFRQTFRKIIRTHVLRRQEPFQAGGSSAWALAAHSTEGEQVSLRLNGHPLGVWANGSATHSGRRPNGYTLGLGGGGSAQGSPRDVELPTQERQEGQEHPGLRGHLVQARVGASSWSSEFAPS
SMILES,Activity [1],inhibition [2] [%],Activity [3],Ki [4] [µM],inhibition [5] [%],Activity [6],Ki [7] [µM],Activity [8],Activity [9],Activity [10],Ki [11] [µM],Activity [12],Activity [13],Activity [14],Activity [15],inhibition [17] [%],Activity [18],Ki [19] [µM],Activity [20],Ratio Ki [21],further results
Cn1c(=O)c2c(nc3n2CCCN3C2CCC2)n(C)c1=O,inactive,21,Non-toxic,1.93,5,inactive,10.3,inactive,Non-toxic,inactive,0.847,Non-toxic,Non-toxic,inactive,inactive,39,inactive,≥ 10,inactive,> 5,Ki [16]: > 10 µM; Ki [22]: > 10 µM
Cn1c(=O)c2c(nc3n2CCCN3C2CCCCCC2)n(C)c1=O,inactive,0,Non-toxic,2.67,6,inactive,> 10,inactive,Non-toxic,inactive,1.16,Non-toxic,Non-toxic,inactive,inactive,4,inactive,> 10,inactive,4,Ki [16]: > 10 µM; inhibition [23]: 41%; Ki [22]: > 10 µM
CC(=O)O[C@H]1CC[C@H](N2CCCn3c2nc2c3c(=O)n(C)c(=O)n2C)CC1,inactive,0,Non-toxic,6.2,27,inactive,> 10,inactive,Non-toxic,inactive,21.9,Non-toxic,Non-toxic,inactive,inactive,5,inactive,> 10,inactive,> 2,Ratio Ki [24]: 3; Ki [16]: > 10 µM; inhibition [23]: 5%; Ki [22]: > 10 µM
CC1CCCCC1N1CCCCn2c1nc1c2c(=O)n(C)c(=O)n1C (mixture of isomers),inactive,–,Non-toxic,3.46,–,inactive,–,inactive,Non-toxic,inactive,–,Non-toxic,Non-toxic,Active,inactive,27,inactive,> 25,inactive,> 7,–
Cn1c(=O)c2c(nc3n2CCCN3C2CCCCC2)n(C)c1=O,inactive,0,Non-toxic,0.81,12,inactive,> 10,inactive,Non-toxic,inactive,1.61,Non-toxic,Non-toxic,Active,inactive,39,inactive,≥ 25,inactive,> 31,Ratio Ki [24]: 2; Ki [16]: > 10 µM; inhibition [23]: 37%; Ki [22]: > 10 µM
